The species named for data set [1] is Rattus norvegicus. Put plainly: Inhibition of rat L-type calcium channel dihydropyridine binding site at 10 uM relative to control. Put shortly: (§1)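 Single-concentration screen at 10 µM across a panel of over 37 receptors and enzymes linked to cardiovascular effects or toxicity. Read-out is percent activity.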
The target in data set [2] is Histamine H1 receptor (Homo sapiens) (UniProt P35367). Kind of data set: Inhibition of human histamine H1 receptor at 10 uM relative to control. The essentials:
(§2)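 Screening panel of over 37 receptors and enzymes relevant to cardiovascular effects or toxicity. Each target was tested at a single concentration of 10 µM, with % activity reported.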

In data set [3] the target is Protein kinase C (PKC) (Rattus norvegicus) (UniProt P05696+P68403+P09216+P63319+P09215+Q64617+Q9WTQ0+P09217). Kind of data set: Inhibition of rat PKC at 10 uM relative to control. The essentials: as §2
The species named for data set [4] is Rattus norvegicus. Put plainly: Inhibition of rat sodium channel site 2 at 10 uM relative to control. The essentials:
as §1

The target in data set [5] is L-type calcium channel, benzothiazepine binding site (Rattus norvegicus, UniProt P22002+P27732+Q02485). Put plainly: Inhibition of rat L-type calcium channel benzothiazepine binding site at 10 uM relative to control. The essentials: as §2
The species entered for data set [6] is Rattus norvegicus. Kind of data set: Inhibition of rat choline transporter at 10 uM relative to control. The essentials:
as §1

In data set [7] the target is 5-hydroxytryptamine receptor 1B (Rattus norvegicus) (UniProt P28564). Put plainly: Inhibition of rat 5HT-1B receptor at 10 uM relative to control. Put shortly: as §2
Chain of 5-hydroxytryptamine receptor 1B (Rattus norvegicus) (P28564 whole entry): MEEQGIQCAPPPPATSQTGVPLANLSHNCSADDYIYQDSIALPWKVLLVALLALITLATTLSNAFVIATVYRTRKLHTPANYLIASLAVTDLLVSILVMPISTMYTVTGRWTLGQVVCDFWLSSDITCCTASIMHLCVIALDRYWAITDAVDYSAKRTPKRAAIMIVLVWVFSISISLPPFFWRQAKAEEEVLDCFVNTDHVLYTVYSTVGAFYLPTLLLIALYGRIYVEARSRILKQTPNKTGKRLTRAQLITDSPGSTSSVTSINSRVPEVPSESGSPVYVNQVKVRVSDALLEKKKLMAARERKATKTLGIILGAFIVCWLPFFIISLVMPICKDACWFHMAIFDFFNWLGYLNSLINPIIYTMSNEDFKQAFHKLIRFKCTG
Data set [8] addresses Sodium-dependent dopamine transporter (Homo sapiens) (UniProt Q01959). Put plainly: Inhibition of human DAT at 10 uM relative to control. The essentials: as §2
Data set [9] can be described thus: Metabolic stability in human liver microsomes assessed as compound remaining at 3 uM after 10 mins. In kind it is ADME. As to conditions: read-out: Stability. Put shortly:
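Parent compound at 3 µM was incubated 10 min in human, rat or mouse liver microsomes with appropriate co-factors. Read-out is percent of parent remaining.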
A general note: Liver microsomes are vesicles of endoplasmic reticulum, rich in cytochrome P450 enzymes.

The species entered for a further data set is Homo sapiens. Put plainly: Inhibition of sodium channel (unknown origin) at 10 uM relative to control. Put shortly: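 Calcium (ICa) and sodium (INa) currents were measured as percent inhibition at a single concentration of 10 µM. Values are means of 2-4 experiments.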
Data set [10] in a line: Cmax in rat at 2 mg/kg administered as intra-arterial infusion for 10 mins and 5 mg/kg, po. As to conditions: in vivo. In kind it is ADME, organism-based. More on the design: route oral. Put shortly: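 Rats (3 per compound) received intra-arterial infusion over 10 min or oral gavage. Vehicle for both routes was 40% PEG 400, 40% water and 20% ethanol. Values are means of 3 animals.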

Data set [11] is filed under the species Rattus norvegicus. Kind of data set: Inhibition of rat muscarinic acetylcholine receptor at 10 uM relative to control. Put shortly: as §1
Another data set is filed under the species Oryctolagus cuniculus. Kind of data set: Toxicity in rabbit assessed as increase in gastrointestinal motility. The format is organism-based. As to conditions: in vivo.
A short description of data set [12]: Cmax in rabbit at 0.3 to 3 mg/kg. The format is ADME, organism-based, Oryctolagus cuniculus. As to conditions: in vivo. Put shortly:
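Rabbits were dosed at 0.3, 1.0 and 3.0 mg/Kg. Effective refractory period was measured in atrium and ventricle, and blood pressure was recorded. The plasma concentration giving 20% atrial ERP prolongation (EC20) was calculated.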

In data set [13] the target is D(1A) dopamine receptor (Homo sapiens) (UniProt P21728). Put plainly: Inhibition of human dopamine D1 receptor at 10 uM relative to control. The essentials:
as §2

Data set [14] deals with Somatostatin receptor type 2 (Homo sapiens) (UniProt P30874). Kind of data set: Inhibition of human SS2 receptor at 10 uM relative to control. The essentials: as §2
Chain of Somatostatin receptor type 2 (Homo sapiens) (P30874 whole entry): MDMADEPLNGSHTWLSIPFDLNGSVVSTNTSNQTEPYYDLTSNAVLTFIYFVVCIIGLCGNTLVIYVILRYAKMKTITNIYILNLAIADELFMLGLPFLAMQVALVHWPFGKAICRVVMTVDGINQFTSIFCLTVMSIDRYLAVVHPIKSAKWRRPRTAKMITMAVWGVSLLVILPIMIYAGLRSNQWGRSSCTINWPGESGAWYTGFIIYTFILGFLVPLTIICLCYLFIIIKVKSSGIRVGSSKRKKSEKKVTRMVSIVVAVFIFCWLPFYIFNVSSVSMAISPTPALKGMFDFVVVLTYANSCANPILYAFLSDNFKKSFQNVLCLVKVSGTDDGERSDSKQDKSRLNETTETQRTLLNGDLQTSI
The target in data set [15] is D(3) dopamine receptor (Homo sapiens) (UniProt P35462). Kind of data set: Inhibition of human dopamine D3 receptor at 10 uM relative to control. The essentials: as §2
Chain of D(3) dopamine receptor (Homo sapiens) (P35462 whole entry): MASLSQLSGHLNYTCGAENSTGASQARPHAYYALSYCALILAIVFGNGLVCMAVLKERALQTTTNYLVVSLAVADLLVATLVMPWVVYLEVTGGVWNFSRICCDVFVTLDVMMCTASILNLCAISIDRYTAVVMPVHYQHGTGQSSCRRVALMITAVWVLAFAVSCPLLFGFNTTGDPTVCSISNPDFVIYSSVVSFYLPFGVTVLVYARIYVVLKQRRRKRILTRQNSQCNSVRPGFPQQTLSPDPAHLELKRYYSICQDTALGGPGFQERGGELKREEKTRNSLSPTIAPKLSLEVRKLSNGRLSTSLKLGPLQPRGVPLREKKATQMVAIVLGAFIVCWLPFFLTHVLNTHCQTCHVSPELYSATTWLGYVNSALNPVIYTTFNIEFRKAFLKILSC
For data set [16], the target named is 5-hydroxytryptamine receptor 4 (Cavia porcellus) (UniProt O70528). Put plainly: Inhibition of guinea pig 5-HT4 receptor at 10 uM relative to control. Put shortly: as §2
Chain of 5-hydroxytryptamine receptor 4 (Cavia porcellus) (O70528 whole entry): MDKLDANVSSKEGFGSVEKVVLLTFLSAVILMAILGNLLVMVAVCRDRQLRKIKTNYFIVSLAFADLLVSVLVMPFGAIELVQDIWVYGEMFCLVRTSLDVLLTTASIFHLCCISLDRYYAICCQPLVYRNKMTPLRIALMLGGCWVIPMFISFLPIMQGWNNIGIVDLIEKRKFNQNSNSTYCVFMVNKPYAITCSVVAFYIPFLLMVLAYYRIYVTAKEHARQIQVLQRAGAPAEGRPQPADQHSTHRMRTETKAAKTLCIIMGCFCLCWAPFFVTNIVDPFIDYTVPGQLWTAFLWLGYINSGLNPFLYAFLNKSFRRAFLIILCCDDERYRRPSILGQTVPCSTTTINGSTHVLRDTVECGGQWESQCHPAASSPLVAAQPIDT
Data set [17] concerns the target Sodium-dependent serotonin transporter (Homo sapiens) (UniProt P31645). Put plainly: Inhibition of human SERT at 10 uM relative to control. The essentials:
as §2

Data set [18] addresses Adenosine receptor A2a (Homo sapiens) (UniProt P29274). Kind of data set: Inhibition of human adenosine A2A receptor at 10 uM relative to control. The essentials:
as §2

The species named for data set [19] is Rattus norvegicus. Kind of data set: Inhibition of rat GABAA central-type benzodiazepine receptor at 10 uM relative to control. Put shortly:
as §1

Data set [20] has as its target Cannabinoid receptor 1 (Homo sapiens) (UniProt P21554). Kind of data set: Inhibition of human CB1 receptor at 10 uM relative to control. The essentials: as §2
Data set [21] concerns the target Melanocyte-stimulating hormone receptor (Homo sapiens) (UniProt Q01726). Put plainly: Inhibition of human MC1 receptor at 10 uM relative to control. The essentials:
as §2

Data set [22] deals with Mineralocorticoid receptor (Rattus norvegicus) (UniProt P22199). Kind of data set: Inhibition of rat aldosterone receptor at 10 uM relative to control. Put shortly: as §2
Data set [23] addresses Adenosine receptor A3 (Homo sapiens) (UniProt P0DMS8). Kind of data set: Inhibition of human adenosine A3 receptor at 10 uM relative to control. Put shortly: as §1
Data set [24] concerns the target Neuropeptide Y receptor type 1 (Homo sapiens) (UniProt P25929). Put plainly: Inhibition of human NPY1-R at 10 uM relative to control. Put shortly:
as §2

The target of data set [25] is B1 bradykinin receptor (Homo sapiens) (UniProt P46663). Kind of data set: Inhibition of human bradykinin B1 receptor at 10 uM relative to control. The essentials:
as §2

Data set [26] has as its target Calcitonin receptor (Homo sapiens) (UniProt P30988). Put plainly: Inhibition of human calcitonin receptor at 10 uM relative to control. Put shortly:
as §2

Structures are written as SMILES.

Chain of Sodium-dependent dopamine transporter (Homo sapiens) (Q01959 whole entry): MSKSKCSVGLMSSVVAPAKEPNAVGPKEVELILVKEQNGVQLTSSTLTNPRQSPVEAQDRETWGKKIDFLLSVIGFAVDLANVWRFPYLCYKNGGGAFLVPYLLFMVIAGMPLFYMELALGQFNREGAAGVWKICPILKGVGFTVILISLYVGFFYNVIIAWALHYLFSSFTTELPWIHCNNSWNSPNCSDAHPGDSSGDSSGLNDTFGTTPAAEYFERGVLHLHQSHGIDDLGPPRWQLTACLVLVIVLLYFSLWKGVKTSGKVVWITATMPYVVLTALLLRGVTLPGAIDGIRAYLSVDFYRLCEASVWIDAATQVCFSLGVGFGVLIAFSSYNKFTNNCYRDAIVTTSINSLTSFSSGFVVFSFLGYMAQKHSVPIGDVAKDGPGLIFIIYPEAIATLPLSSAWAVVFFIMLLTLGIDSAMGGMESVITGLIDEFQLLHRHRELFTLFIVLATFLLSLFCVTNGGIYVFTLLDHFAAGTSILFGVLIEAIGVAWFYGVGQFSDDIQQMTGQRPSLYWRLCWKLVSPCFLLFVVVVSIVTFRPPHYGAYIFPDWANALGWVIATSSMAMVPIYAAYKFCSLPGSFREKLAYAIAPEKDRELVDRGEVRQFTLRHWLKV
Chain of Sodium-dependent serotonin transporter (Homo sapiens) (P31645 whole entry, looked up): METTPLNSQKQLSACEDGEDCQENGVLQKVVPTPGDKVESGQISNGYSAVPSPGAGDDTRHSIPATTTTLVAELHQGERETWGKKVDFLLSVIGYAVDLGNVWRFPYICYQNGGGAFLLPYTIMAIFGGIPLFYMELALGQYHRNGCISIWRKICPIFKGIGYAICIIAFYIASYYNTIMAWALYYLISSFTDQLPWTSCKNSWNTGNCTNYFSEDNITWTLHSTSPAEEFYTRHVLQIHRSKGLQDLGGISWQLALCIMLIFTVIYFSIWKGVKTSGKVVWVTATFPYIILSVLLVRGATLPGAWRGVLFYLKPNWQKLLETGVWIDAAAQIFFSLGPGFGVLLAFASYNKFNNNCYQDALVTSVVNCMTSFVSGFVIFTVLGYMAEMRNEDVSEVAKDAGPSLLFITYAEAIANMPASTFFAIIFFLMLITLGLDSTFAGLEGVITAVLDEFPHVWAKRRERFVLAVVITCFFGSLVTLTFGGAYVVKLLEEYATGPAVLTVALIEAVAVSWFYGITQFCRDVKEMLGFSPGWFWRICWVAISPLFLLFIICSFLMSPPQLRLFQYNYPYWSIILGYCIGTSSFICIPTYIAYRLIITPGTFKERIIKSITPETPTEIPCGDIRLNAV
Chain of Adenosine receptor A2a (Homo sapiens) (P29274 whole entry): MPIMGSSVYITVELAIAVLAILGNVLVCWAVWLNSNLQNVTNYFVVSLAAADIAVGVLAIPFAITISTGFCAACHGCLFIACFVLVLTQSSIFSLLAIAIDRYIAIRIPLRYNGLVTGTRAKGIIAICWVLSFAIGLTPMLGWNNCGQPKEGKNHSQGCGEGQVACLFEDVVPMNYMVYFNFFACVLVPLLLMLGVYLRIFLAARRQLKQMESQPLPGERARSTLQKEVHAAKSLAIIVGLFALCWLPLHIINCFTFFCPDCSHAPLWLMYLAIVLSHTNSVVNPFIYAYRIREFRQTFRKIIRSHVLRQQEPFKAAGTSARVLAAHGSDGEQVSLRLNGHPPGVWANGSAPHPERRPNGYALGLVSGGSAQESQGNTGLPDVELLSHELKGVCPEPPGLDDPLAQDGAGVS
Chain of D(1A) dopamine receptor (Homo sapiens) (P21728 whole entry): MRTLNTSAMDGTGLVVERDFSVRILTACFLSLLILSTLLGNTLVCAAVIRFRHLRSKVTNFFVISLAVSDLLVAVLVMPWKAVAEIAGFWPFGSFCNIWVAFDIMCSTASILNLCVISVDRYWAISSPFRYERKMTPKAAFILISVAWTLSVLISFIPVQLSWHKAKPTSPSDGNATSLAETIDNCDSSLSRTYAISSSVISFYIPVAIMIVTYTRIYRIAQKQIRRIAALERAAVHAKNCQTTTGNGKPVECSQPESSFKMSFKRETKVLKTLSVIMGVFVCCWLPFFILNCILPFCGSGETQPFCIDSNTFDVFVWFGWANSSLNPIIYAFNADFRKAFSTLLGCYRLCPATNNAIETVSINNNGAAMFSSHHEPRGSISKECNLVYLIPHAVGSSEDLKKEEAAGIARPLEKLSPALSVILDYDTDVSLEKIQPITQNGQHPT
Chain of Histamine H1 receptor (Homo sapiens) (P35367 whole entry): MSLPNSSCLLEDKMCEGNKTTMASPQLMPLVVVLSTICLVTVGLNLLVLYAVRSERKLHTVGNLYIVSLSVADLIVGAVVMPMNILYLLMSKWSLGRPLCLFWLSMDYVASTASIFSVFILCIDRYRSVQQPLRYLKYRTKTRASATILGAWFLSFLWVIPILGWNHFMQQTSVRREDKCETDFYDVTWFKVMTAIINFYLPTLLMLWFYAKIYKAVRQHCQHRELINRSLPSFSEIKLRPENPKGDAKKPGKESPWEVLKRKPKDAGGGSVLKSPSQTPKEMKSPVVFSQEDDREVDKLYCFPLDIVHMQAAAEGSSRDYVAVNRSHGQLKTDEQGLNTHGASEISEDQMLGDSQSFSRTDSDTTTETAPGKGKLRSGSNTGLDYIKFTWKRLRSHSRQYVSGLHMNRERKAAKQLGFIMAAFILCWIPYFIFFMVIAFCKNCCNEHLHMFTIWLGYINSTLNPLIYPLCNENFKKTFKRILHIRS
Chain of Adenosine receptor A3 (Homo sapiens) (P0DMS8 whole entry): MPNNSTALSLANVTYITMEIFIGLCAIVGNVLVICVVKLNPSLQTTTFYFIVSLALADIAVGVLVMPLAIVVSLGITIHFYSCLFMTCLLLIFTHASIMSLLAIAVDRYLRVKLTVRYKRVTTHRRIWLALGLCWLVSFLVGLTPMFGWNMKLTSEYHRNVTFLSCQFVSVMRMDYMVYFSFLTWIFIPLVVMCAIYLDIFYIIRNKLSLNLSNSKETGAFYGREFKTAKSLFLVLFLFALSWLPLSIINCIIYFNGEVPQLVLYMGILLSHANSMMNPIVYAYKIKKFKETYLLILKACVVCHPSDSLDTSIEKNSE
Chain of B1 bradykinin receptor (Homo sapiens) (P46663 whole entry): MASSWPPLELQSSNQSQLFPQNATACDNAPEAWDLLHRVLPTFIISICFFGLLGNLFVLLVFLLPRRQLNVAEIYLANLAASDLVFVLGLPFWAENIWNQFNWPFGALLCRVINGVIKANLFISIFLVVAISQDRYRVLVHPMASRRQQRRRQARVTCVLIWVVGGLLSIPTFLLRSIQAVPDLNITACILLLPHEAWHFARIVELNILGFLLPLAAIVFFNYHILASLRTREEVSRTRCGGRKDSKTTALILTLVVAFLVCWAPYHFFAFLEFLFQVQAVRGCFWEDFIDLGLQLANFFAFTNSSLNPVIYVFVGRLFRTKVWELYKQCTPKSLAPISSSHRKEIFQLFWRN

`COc1cccc2c1C(NC[C@]1(c3ccccc3)CC[C@H](O)CC1)=NS2(=O)=O`: the inhibition in the data set listed under Rattus norvegicus [1] was 3%; in [2], 19%; in [3] it was 9%; in the data set listed under Rattus norvegicus [4] it was 9%; in the data set filed under Rattus norvegicus [6], 17%; in data set [7], 42%. Further, the inhibition was 18% in data set [8]; 27% in the data set filed under Homo sapiens; 24% in the data set filed under Rattus norvegicus [11]; 0% in data set [13]; 4% in [14]; -9% in data set [15]. Further, the inhibition in [16] was 5%; in data set [17], 10%; in data set [18] it was -5%; in the data set filed under Rattus norvegicus [19], 29%. Also, the inhibition at 10 µM in [5] turned out to be 0%. In addition, the remaining at 10 min, 3 µM in data set [9] is 90%. Moreover, the Cmax in data set [10] was 1.7 µM; in data set [12], 6.1 µM. Also, the Activity result in the data set filed under Oryctolagus cuniculus was “Toxic”.
On to `COc1cccc2c1C(NC[C@]1(c3ccccc3)CC[C@H](NC(=O)OC(C)C)CC1)=NS2(=O)=O`, for which the inhibition in the data set listed under Rattus norvegicus [1] stood at 13%; in [2] it was 13%; in data set [3] it was 29%; in the data set listed under Rattus norvegicus [4], 30%; in the data set filed under Rattus norvegicus [6], 1%; in data set [7], 23%. For the same compound, the inhibition is 37% in data set [8]; -8% in data set [20]; -6% in [21]; 16% in data set [22]; 64% in [23]; 8% in [24]. In addition, the inhibition in [25] is -4%; in data set [26], 4%; in the data set listed under Homo sapiens it was 14%; in the data set listed under Rattus norvegicus [11], 15%; in data set [13], 3%; in [14], 6%. In addition, the inhibition is 11% in data set [15]; 25% in data set [16]; -6% in [17]; 23% in data set [18]; 2% in the data set listed under Rattus norvegicus [19]. For the same compound, the inhibition at 10 µM in data set [5] turned out to be 15%. Further, the remaining at 10 min, 3 µM in [9] was determined as 85%. In addition, the figures for the Cmax in data set [10] and in data set [12] were 0.93 µM and 4.7 µM, respectively.

As a reminder, the inhibition is the change of the read-out against control, counted positive when it falls. A word on the Cmax: it is the peak of the concentration-time curve.

These data come from ChEMBL document CHEMBL3621160, “Pseudosaccharin amines as potent and selective KV1.5 blockers” (Bioorg Med Chem Lett, 2015).
